The record followed here is ChEMBL document CHEMBL4411317 (Bioorg Med Chem, 2019).

The term IC50 denotes the midpoint of a concentration-inhibition curve.

The target of one data set is Dipeptidyl peptidase 9 (Homo sapiens, UniProt Q86TI2). Nature of the data set: Inhibition of recombinant full-length human N-terminal GST-tagged DPP9 expressed in Sf9 insect cells using Gly-Pro-AMC as substrate measured at 60 secs interval for 20 mins by fluorescence assay.
Another data set deals with Dipeptidyl peptidase 8 (Homo sapiens, UniProt Q6V1X1). Put plainly: Inhibition of recombinant full-length human N-terminal GST-tagged DPP8 expressed in Sf9 insect cells using Gly-Pro-AMC as substrate measured at 60 secs interval for 20 mins by fluorescence assay.
Chain of Dipeptidyl peptidase 8 (Q6V1X1 whole entry): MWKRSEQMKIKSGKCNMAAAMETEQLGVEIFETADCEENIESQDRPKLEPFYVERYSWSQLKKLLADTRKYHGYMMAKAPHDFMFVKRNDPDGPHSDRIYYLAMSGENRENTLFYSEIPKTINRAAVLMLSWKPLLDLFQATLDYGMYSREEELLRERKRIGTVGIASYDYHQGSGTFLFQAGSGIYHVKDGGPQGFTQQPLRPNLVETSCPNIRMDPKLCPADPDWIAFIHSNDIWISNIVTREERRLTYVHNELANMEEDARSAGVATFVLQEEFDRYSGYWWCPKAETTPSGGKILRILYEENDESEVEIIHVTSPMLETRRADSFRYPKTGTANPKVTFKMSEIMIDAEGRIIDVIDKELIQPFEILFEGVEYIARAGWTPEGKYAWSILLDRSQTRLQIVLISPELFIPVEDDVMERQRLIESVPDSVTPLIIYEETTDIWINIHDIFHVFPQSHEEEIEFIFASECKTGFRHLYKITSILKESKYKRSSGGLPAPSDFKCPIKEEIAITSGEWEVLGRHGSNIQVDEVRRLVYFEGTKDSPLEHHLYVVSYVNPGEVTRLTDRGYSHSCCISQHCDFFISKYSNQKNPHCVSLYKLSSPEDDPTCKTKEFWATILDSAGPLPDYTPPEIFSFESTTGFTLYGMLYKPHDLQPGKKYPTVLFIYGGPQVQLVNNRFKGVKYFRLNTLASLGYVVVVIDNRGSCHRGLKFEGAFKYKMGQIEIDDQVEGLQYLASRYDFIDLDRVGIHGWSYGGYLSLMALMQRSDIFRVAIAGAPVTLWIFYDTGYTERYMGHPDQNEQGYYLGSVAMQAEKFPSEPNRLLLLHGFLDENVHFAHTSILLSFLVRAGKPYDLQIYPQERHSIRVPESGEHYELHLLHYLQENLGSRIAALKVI
Data set [1] can be described thus: Cytotoxicity against human LO2 cells assessed as cell viability at 100 uM after 48 hrs by MTT assay relative to control. Conditions: read-out: Activity. In kind it is cell-based, L02. The essentials:
(§1)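 Hepatic LO2 cells grown in DMEM with 10% FBS and antibiotics at 37 °C, 5% CO2; log-phase cells seeded at 1 × 10^4 per well and exposed to compounds for 48 h. MTT (5 mg/mL stock in PBS) added 4 h before end; formazan dissolved in DMSO, absorbance read at 490 nm.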
(In general: Tetrazolium assays rely on reduction of a dye to a coloured formazan, in cell work by metabolically active cells.)

Data set [2] can be described thus: Cytotoxicity against human LO2 cells assessed as cell viability at 20 uM after 48 hrs by MTT assay relative to control. It is filed as cell-based, L02. Conditions: read-out: Activity. Summed up:
as §1

Data set [3] in a line: Retention time of the compound in water at 1 uM by LC/MS/MS method. It is filed as physicochemical. The settings on record: buffer.
A short description of data set [4]: Cytotoxicity against human LO2 cells assessed as cell viability at 50 uM after 48 hrs by MTT assay relative to control. In kind it is cell-based, L02. The settings on record: read-out: Activity. The essentials:
as §1

The nature of data set [5]: Retention time of the compound in rat plasma by LC/MS/MS method. It is filed as ADME, cell-free.
The next data set has as its system Mus musculus. Put plainly: Hypoglycemic activity in po dosed Kunming mouse assessed as decrease in blood glucose AUC (0 to 120 mins) administered as single dose treated for 30 mins prior to glucose load by OGTT. It is filed as functional, organism-based. Summed up:
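Male Kunming mice (20±2 g) fasted overnight (12 h), randomized (n = 8), given a single oral dose suspended in water vehicle; oral glucose 3 g/kg 30 min later. Blood sampled at -30, 0, 15, 30, 60 and 120 min; glucose AUC0–120 min versus vehicle, mean ± SEM, one-way ANOVA with Dunnett's test.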

Data set [6] in a line: Retention time of the compound in rat plasma at 1 uM by LC/MS/MS method. In kind it is ADME, cell-free.
Data set [7] is described as follows: Drug metabolism in rat plasma assessed as (R)-2-((4-(3-Aminopiperidin-1-yl)-3-(but-2-yn-1-yl)-2,6-dioxo-3,6-dihydropyrimidin-1(2H)-yl)methyl)-6-fluorobenzoic acid hydrochloride formation at 1 uM after 30 mins by LC/MS/MS method. Conditions: 0.5 h. It is filed as ADME, cell-free. The essentials:
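Ester prodrug incubated with rat plasma at 37 °C for 0 and 30 min; ester and formed acid quantified by LC/MS/MS.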

Chain of Dipeptidyl peptidase 9 (Q86TI2 whole entry): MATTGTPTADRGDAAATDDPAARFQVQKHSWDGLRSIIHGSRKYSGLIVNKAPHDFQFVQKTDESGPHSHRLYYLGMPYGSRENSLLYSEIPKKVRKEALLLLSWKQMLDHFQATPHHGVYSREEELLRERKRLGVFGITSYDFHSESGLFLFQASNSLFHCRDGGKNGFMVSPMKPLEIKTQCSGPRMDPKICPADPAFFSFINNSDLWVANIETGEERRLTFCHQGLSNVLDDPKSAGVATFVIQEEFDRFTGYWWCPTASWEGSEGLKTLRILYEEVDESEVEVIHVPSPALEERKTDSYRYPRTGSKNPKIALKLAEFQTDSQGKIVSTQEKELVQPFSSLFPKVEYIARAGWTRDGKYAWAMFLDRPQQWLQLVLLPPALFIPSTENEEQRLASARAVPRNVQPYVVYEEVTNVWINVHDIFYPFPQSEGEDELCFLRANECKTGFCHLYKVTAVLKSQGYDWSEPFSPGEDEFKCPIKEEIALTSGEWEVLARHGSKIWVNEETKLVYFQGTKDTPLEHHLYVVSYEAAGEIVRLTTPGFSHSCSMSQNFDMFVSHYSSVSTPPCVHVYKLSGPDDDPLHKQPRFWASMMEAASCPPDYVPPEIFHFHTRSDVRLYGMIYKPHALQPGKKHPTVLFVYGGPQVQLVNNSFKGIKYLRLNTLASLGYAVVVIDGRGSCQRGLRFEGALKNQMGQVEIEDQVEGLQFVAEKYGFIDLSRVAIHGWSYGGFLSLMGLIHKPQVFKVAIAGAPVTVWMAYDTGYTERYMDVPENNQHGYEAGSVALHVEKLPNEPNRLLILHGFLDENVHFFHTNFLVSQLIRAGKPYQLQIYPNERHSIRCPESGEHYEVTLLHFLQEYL

On to `CC#CCn1c(N2CCC[C@@H](N)C2)cc(=O)n(Cc2ccc(F)cc2C(=O)O)c1=O`, for which the IC50 on Dipeptidyl peptidase 9 and at Dipeptidyl peptidase 8 was > 100 µM each time.

In the case of `CC#CCn1c(N2CCC[C@@H](N)C2)cc(=O)n(Cc2cc(Br)ccc2C(=O)OC)c1=O`, the viability at 48 h, 100 µM in [1] stood at 14%. For the same compound, the IC50 at Dipeptidyl peptidase 9 and at Dipeptidyl peptidase 8 was > 100 µM in each case.

Turning to `COc1cccc2c1C(=O)c1c(O)c3c(c(O)c1C2=O)C[C@@](O)(C(=O)CO)C[C@@H]3O[C@H]1C[C@H](N)[C@H](O)[C@H](C)O1` [DOXORUBICIN], the viability at 48 h, 20 µM in data set [2] was found to be 11%.

As for `CC#CCn1c(N2CCC[C@@H](N)C2)cc(=O)n(Cc2cccc(F)c2C(=O)O)c1=O`, the Retention_time turned out to be 2.03 min in [3] and 2 min in [5]. In addition, the viability at 48 h, 50 µM in [4] was 90%. In [1], the viability at 48 h, 100 µM was 70%.

As for `CC#CCn1c(N2CCC[C@@H](N)C2)cc(=O)n(Cc2cccc(F)c2C(=O)OC)c1=O`, in the data set on Mus musculus, the Activity result was “Dose-dependent effect”. Also, the Retention_time in data set [3] and in data set [6] was 5.41 min each time. In addition, the viability at 48 h, 50 µM in data set [4] turned out to be 90%. For the same compound, the viability at 48 h, 100 µM in data set [1] came to 70%. For the same compound, the IC50 on Dipeptidyl peptidase 9 and on Dipeptidyl peptidase 8 was > 100 µM each time. In addition, the Drug metabolism result in data set [7] is on record as “Metabolite_Detected”.

With `CC#CCn1c(N2CCC[C@@H](N)C2)cc(=O)n(Cc2cc(C#N)ccc2C(=O)O)c1=O`, the IC50 on Dipeptidyl peptidase 9 and on Dipeptidyl peptidase 8 was > 100 µM throughout.

Consider `CC#CCn1c(N2CCC[C@@H](N)C2)cc(=O)n(Cc2ccc(Br)cc2C(=O)O)c1=O`, for which the half-inhibitory concentration (IC50) on Dipeptidyl peptidase 9 and at Dipeptidyl peptidase 8 was > 100 µM throughout.

With `CC#CCn1c(N2CCC[C@@H](N)C2)cc(=O)n(Cc2ccc(Cl)cc2C(=O)O)c1=O`, the concentration for half-maximal inhibition (IC50) on Dipeptidyl peptidase 9 and at Dipeptidyl peptidase 8 was > 100 µM in each case.

On to `CC#CCn1c(N2CCC[C@@H](N)C2)cc(=O)n(Cc2cc(Br)ccc2C(=O)O)c1=O`, for which the viability at 48 h, 50 µM in data set [4] is 90%. Also, in data set [1], the viability at 48 h, 100 µM turned out to be 70%. The IC50 on Dipeptidyl peptidase 9 and at Dipeptidyl peptidase 8 was > 100 µM in each case.

Consider `CC#CCn1c(N2CCC[C@@H](N)C2)cc(=O)n(Cc2ccccc2C(=O)O)c1=O`, for which the IC50 on Dipeptidyl peptidase 9 and on Dipeptidyl peptidase 8 was > 100 µM throughout.

Turning to `CC#CCn1c(N2CCC[C@@H](N)C2)cc(=O)n(Cc2cc(OC)ccc2C(=O)O)c1=O`, the IC50 on Dipeptidyl peptidase 9 and on Dipeptidyl peptidase 8 was > 100 µM throughout.
